Only some compounds are listed: those with a hit (about 2.7% of all), similar ones and a draw of the others.
V1aR counter: V1a receptor agonism, counter-screen for OXTR agonists; P37288; CHO-V1R cells, Fluo-8 calcium fluorescence, agonist mode; 0% DMSO, 100% 3 nM vasopressin; activation, % at 3 µM; 320,000 tested, 0.25% active; AID 2797;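 active = activation above the mean activation of all tested compounds plus 3 SD, per screening run, cut at about 20% in these data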;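 also: signal is peak over basal fluorescence ratio across a 100 second FLIPR read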
OXTR agonist: activates the human oxytocin receptor; P30559; CHO-OTR cells, Fluo-8 calcium fluorescence; normalized: DMSO 0%, oxytocin 100%; activation, % at 3 µM; 320,000 tested, 0.32% active;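 active = activation above the mean of all tested compounds plus 3 SD, cutoff set per screening run, cut at about 20% in these data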;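 also: peak over basal fluorescence ratio from a 100 s FLIPR kinetic read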
Target sequence (P30559 whole entry, looked up): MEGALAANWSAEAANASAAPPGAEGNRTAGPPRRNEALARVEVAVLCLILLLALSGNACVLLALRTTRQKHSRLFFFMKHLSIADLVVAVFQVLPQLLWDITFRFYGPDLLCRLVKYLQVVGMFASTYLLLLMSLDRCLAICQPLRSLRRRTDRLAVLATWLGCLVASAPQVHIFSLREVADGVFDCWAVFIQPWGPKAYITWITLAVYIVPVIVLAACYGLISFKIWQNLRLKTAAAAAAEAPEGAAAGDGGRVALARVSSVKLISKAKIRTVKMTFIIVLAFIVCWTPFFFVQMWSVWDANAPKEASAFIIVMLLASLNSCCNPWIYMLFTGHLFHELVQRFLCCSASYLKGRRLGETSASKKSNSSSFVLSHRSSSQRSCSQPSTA
OX1R antag-1: antagonists of human orexin 1 receptor | O43613 | CHO/OX1R cells, Fluo-8 calcium fluorescence, orexin A | inhibition, % at 5 µM | 330,000 tested, 0.43% active;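 active = inhibition above its plate's threshold, mean inhibition of all tested compounds on the plate plus 3 SD, cut at about 37% in these data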;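 also: 0% = orexin A challenge wells and 100% = SB-334867-A antagonist wells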
OXTR potentiate: human OXTR potentiation; 320,000 tested, 0.061% active; activation, % at 3 µM; AID 2445; CHO-OTR cells, Fluo-8 calcium fluorescence, potentiator mode; 0% = oxytocin EC15, 100% = EC100;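 active = activation above that plate's cutoff, the mean activation of tested compounds plus 3 SD, cut at about 6.6% in these data, passing the limit was not always enough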;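 also: 100% uses oxytocin at 75 nM as the full agonist control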
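System: human OTR in CHO cells; Also added: sub-maximal oxytocin, roughly EC15; Timing: compound 6 min at room temperature before oxytocin, 100 s read; Technique: Fluo-8 intracellular calcium fluorescence, ex 470-495, em 515-575 nm; Controls: oxytocin EC15 low and EC100 high; Replication: singlicate.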
OX1R antag-2: blocks the human orexin 1 receptor. 330,000 tested, 1.8% active. AID 485270. inhibition, % at 6.6 µM. O43613. OX1R-expressing cells, FRET antagonist read-out; in the data active = inhibition mostly above about 38%, no sharp cut-off; inactive = mostly below about 40%;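 also: 0% = agonist challenge alone and 100% = reference antagonist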
CHO parental Ca: signal in parental CHO cells, OX1R antagonist counter-screen; parental CHO-K1, ATP-induced calcium, Fluo-8 fluorescence; inhibition, % at 5.6 µM; 330,000 tested, 0.63% active; AID 463079;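 active = inhibition above that plate's mean sample inhibition plus 3 SD, cut at about 26% in these data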;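 also: 0% = ATP-challenged DMSO wells and 100% = DMSO wells without ATP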
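Assay system: untransfected parental CHO cell line. Also added: ATP agonist challenge. Dosing: one dose, 5.6 µM nominal. Measured by: Fluo-8 fluorescence. Read-out: % inhibition. Benchmarks: ATP wells versus no-ATP DMSO wells. Repeats: no replicates.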
Starred values were filed as active, the others as inactive; / = no result given.

SMILES | V1aR counter | OXTR agonist | OX1R antag-1 | OXTR potentiate | OX1R antag-2 | CHO parental Ca
CC(=O)c1cccc(NC(=S)NC(=O)Cc2ccc(Cl)cc2)c1 | 21* | 26* | 10 | -25 | -6 | -2
O=C1c2ccccc2[C@@H]2C[C@H](NC34CC5CC(CC(C5)C3)C4)[C@@H](O)CCN12 | / | / | -13 | / | 14 | -20
O=C1Nc2ccc(Br)cc2/C1=C/C1CC=CCC1 (stereo unspecified) | 0 | -1 | -16 | 0 | 21 | 33*
O=C(NCc1ccccn1)c1ccccc1OCc1ccc(Cl)cc1Cl | 0 | -2 | -14 | -4 | 9 | -30
Cc1nc2ccc(N=NC3=C(O)CC(C)(C)CC3=O)cc2s1 | 1 | 0 | 11 | 0 | 62* | -8
COc1ccc(C2C(C#N)=C(N)Oc3cc(O)ccc32)cc1Cl (stereo unspecified) | 10 | 1 | -5 | -15 | 21 | 20
COc1ccc(N(CC(=O)Nc2ccc(OC)c(OC)c2)S(=O)(=O)c2ccccc2)cc1Cl | -2 | -1 | -33 | -5 | 6 | -16
COc1cccc(C(=O)NC2CC3CCC(C2)N3Cc2ccccc2)c1 (stereo unspecified) | 0 | 0 | -13 | -3 | 3 | -12
CCN1CCN(C(=O)C2CCCN(S(=O)(=O)c3cccc4nsnc34)C2)CC1 (stereo unspecified) | 0 | 1 | -16 | -6 | 52* | -13
O=[N+]([O-])c1ccc(N2CCN(c3ccc([N+](=O)[O-])cc3CO)CC2)c(CO)c1 | 16 | 19 | 14 | -21 | 16 | 32
COc1ccc(-c2nc3c(c(SCC(=O)N4CCOCC4)n2)Cc2c(CO)cnc(C)c2O3)cc1 | 3 | -1 | -6 | -8 | 13 | -31
CC(C)(C)OC(=O)C[C@H]1C/C=C\C[C@@H](CC(=O)N(CCO)Cc2ccccc2)C(=O)NC[C@@H](c2ccccc2)OC1=O | 0 | -2 | -30 | -2 | 4 | -17
Cc1ccc(C)c(NC(=S)NNc2ccc(F)cc2F)c1 | -1 | -2 | 83* | -4 | 17 | 71*
COc1ccc(CCC(=O)OCC(=O)Nc2sccc2C#N)cc1 | 5 | 6 | 8 | -8 | 4 | -6
Cc1nnc(N/N=C/c2cccc(OCc3ccc(Cl)c(Cl)c3)c2)n1N | 0 | 0 | -6 | -11 | 44* | -9
CC(C)CC(NC(=O)C1CCCCC1)C(=O)NC(C)c1ccccc1 (stereo unspecified) | 0 | -2 | -27 | -13 | -12 | -22
COc1ccc(CN2CCC(CO)(Cc3cccc(C(F)(F)F)c3)CC2)cc1Cn1cccn1 | 9 | 13 | -26 | -11 | 12 | -25
CCc1cccc(C)c1NC(=O)CN(C)Cc1ccc(Br)cc1 | 7 | 3 | 9 | -6 | 21 | 40*
CCOc1ccc(NC(=O)Cc2ccc(NC3=NC4CS(=O)(=O)CC4S3)cc2)cc1 (stereo unspecified) | -1 | -1 | -8 | -8 | -1 | -1
CCCN(C(=O)Cc1csc(-c2ccccc2)n1)C1CCS(=O)(=O)C1 (stereo unspecified) | 0 | 0 | -9 | 1 | 1 | 0
O=C(NCC(=O)N1CCN(Cc2ccccc2)CC1)c1ccc(Br)o1 | 3 | 0 | -6 | -7 | 20 | 3
CCOC(=O)c1snc2c(=O)[nH]cnc12 | 1 | 1 | -1 | 5 | 42* | 4
CCOC(=O)C1=C(C)c2ccccc2N(C(=O)OC)C1(C)C(=O)OCC (stereo unspecified) | / | / | 19 | / | 33* | -18
CC(=O)Nc1cccc(NC(=O)c2oc3ccccc3c2C)c1 | 2 | 3 | 11 | -6 | 62* | -8
CC1=Nc2ccccc2/C1=C/c1nc(-c2ccc(C)s2)oc1O | 11 | 12 | 68* | -20 | 16 | 43*
Cc1ccc(C)c(NC(=O)c2nnn(Cc3ccccc3)c2N)c1 | 3 | 4 | -2 | 1 | 8 | -3
COc1ccc(OCCSc2nc3ccccc3n2CCC(=O)O)cc1 | 0 | 0 | 23 | -8 | 54* | 7
